Source: ChEMBL document CHEMBL1125212, “Dual-action cephalosporins: cephalosporin 3'-quinolone carbamates” (J Med Chem, 1991)
≈ marks a conversion by molar mass, not a printed value.

Columns and labels:
Escherichia coli [1] = assay: The compound was evaluated for the inhibition of [14C]- Pen G binding to Escherichia coli UB1005 PBP1a 90 kDa.; assay type: functional
How it was run: (§1)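 Penicillin-binding protein assay using solubilized membranes from sonicated E. coli UB1005. Binding was read as inhibition of [14C]penicillin G binding to the PBPs.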

Escherichia coli [2] = assay: Minimum inhibitory concentration for inhibition of [14C]- Pen G binding to Escherichia coli UB1005.; assay type: functional; how it was run: as §1
Escherichia coli [3] = assay: The compound was evaluated for the inhibition of [14C]- Pen G binding to Escherichia coli UB1005 PBP2 66 kDa.; assay type: functional; how it was run: as §1
Escherichia coli [4] = assay: The compound was evaluated for the inhibition of [14C]- Pen G binding to Escherichia coli UB1005 PBP3 60 kDa.; assay type: functional; how it was run: as §1
Escherichia coli [5] = assay: The compound was evaluated for the inhibition of [14C]- Pen G binding to Escherichia coli UB1005 PBP1b 90 kDa.; assay type: functional; how it was run: as §1
Proteus vulgaris = assay: The compound was tested in vitro for minimum inhibitory concentration against Proteus vulgaris 1028 BC; assay type: functional
How it was run: (§2)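 Proteus MICs by agar dilution on Mueller-Hinton medium containing 3% agar. Serial 2-fold dilutions gave final 128 to 0.0156 μg/mL (further to 0.000977 μg/mL). Inoculum was overnight broth diluted 100-fold, about 3×10^4 CFU/spot. Plates read after overnight incubation at 36 °C.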

Escherichia coli [6] = assay: The compound was evaluated for the inhibition of [14C]- Pen G binding to Escherichia coli UB1005 penicillin-binding protein 3 60 kDa.
How it was run: (§3)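 Membranes from sonicated E. coli UB1005 were solubilized. Binding to penicillin-binding proteins was measured as inhibition of [14C]penicillin G binding.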

Escherichia coli [7] = assay: The compound was evaluated for the inhibition of [14C]- Pen G binding to Escherichia coli UB1005 penicillin-binding protein 1a 90 kDa.; how it was run: as §3
Pseudomonas aeruginosa [8] = assay: The compound was tested in vitro for minimum inhibitory concentration against Pseudomonas aeruginosa 8780; assay type: functional
How it was run: (§4)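 Agar dilution on Mueller-Hinton agar using 2-fold serial dilutions, giving final 128 to 0.0156 μg/mL (extended to 0.000977 μg/mL where needed). Inoculum was overnight broth culture diluted 100-fold, about 3×10^4 CFU/spot, applied by replicator. MIC read after overnight incubation at 36 °C.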

Escherichia coli [9] = assay: The compound was evaluated for the inhibition of [14C]- Pen G binding to Escherichia coli UB1005 penicillin-binding protein 2 66 kDa.; how it was run: as §3
Escherichia coli [10] = assay: The compound was tested in vitro for minimum inhibitory concentration against Escherichia coli TEM-1; assay type: functional; how it was run: as §4
Staphylococcus aureus [11] = assay: The compound was tested in vitro for minimum inhibitory concentration against Staphylococcus aureus 67-0; assay type: functional; how it was run: as §4
Mus musculus [12] = organism: Mus musculus; assay: (§5) Effective dose against mouse infected with Pseudomonas aeruginosa 8780 (LDs-240); assay type: functional
How it was run: (§6)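 CD1 Swiss albino mice (18-20 g) infected intraperitoneally with 0.5 mL of diluted bacterial suspension. Challenge expressed as a multiple of LD50. Drug given subcutaneously at the dorsal neck base within 5 min of infection (1.0 mL), with a second treatment 3 h after infection. Dose range 250 to 0.05 mg/kg. Six mice per group. ED50 by the Reed-Muench method.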

Mus musculus [13] = organism: Mus musculus; assay: (§7) Effective dose against mouse infected with Streptococcus pneumoniae 6301(LDs-5623); assay type: functional
How it was run: (§8)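 Mouse protection test in CD1 Swiss albino mice (18-20 g) given an intraperitoneal challenge (0.5 mL of diluted culture), expressed as a multiple of LD50. A single subcutaneous dose of 1.0 mL test solution was given at the dorsal neck base within 5 min of infection. Dose range 250 to 0.05 mg/kg. Six mice per group. ED50 (protective dose) by Reed-Muench.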

Escherichia coli [14] = assay: Minimum inhibitory concentration for inhibition of [14C]- Pen G binding to Escherichia coli UB1005; assay type: functional; how it was run: as §3
Proteus mirabilis = assay: The compound was tested in vitro for minimum inhibitory concentration against Proteus mirabilis 90; assay type: functional; how it was run: as §2
Streptococcus pneumoniae [15] = assay: The compound was tested in vitro for minimum inhibitory concentration against Streptococcus pneumoniae 6301; assay type: functional
How it was run: (§9)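 Streptococci tested by agar dilution on brain heart infusion agar with 20 units/mL bovine liver catalase. Final drug range 128 to 0.0156 μg/mL by 2-fold steps, extended to 0.000977 μg/mL when required. Inoculum about 3×10^4 CFU/spot from overnight broth diluted 100-fold. MIC after overnight incubation at 36 °C.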

Citrobacter freundii = assay: The compound was tested in vitro for minimum inhibitory concentration against Citrobacter Freundii BS-16; assay type: functional; how it was run: as §4
Micrococcus luteus = assay: The compound was tested in vitro for minimum inhibitory concentration against Micrococcus luteus ATCC 9341; assay type: functional; how it was run: as §4
Escherichia coli [16] = assay: The compound was tested in vitro for minimum inhibitory concentration against Escherichia coli ATCC 25922; assay type: functional; how it was run: as §4
Staphylococcus aureus [17] = assay: The compound was tested in vitro for minimum inhibitory concentration against Staphylococcus aureus 753; assay type: functional, staphylococcus aureus smith; how it was run: as §4
Enterococcus faecalis = assay: The compound was tested in vitro for minimum inhibitory concentration against Enterococcus faecalis ATCC 29212; assay type: functional; how it was run: as §4
Pseudomonas aeruginosa [18] = assay: The compound was tested in vitro for minimum inhibitory concentration against Pseudomonas aeruginosa 18S/H; assay type: functional; how it was run: as §4
Streptococcus pyogenes = assay: The compound was tested in vitro for minimum inhibitory concentration against Streptococcus pyogenes; assay type: functional; how it was run: as §9
Staphylococcus aureus [19] = assay: The compound was tested in vitro for minimum inhibitory concentration against Staphylococcus aureus smith; assay type: functional
How it was run: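 Agar dilution MIC on Mueller-Hinton agar. Compounds were serially diluted 2-fold in water; final agar concentrations ran from 128 to 0.0156 μg/mL, extended to 0.000977 μg/mL for very active compounds. Spots were inoculated by replicator with overnight broth cultures diluted 100-fold, about 3×10^4 CFU/spot. MIC was read after overnight incubation at 36 °C.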

Klebsiella pneumoniae = assay: The compound was tested in vitro for minimum inhibitory concentration against Klebsiella pneumoniae A; assay type: functional; how it was run: as §4
Serratia marcescens = assay: The compound was tested in vitro for minimum inhibitory concentration against Serratia marcescens 1071; assay type: functional; how it was run: as §4
Escherichia coli [20] = assay: The compound was evaluated for the inhibition of [14C]- Pen G binding to Escherichia coli UB1005 penicillin-binding protein 1b 90 kDa.; how it was run: as §3
Escherichia coli [21] = assay: The compound was tested in vitro for minimum inhibitory concentration against Escherichia coli 257; assay type: functional; how it was run: as §4
Mus musculus [22] = organism: Mus musculus; assay: Effective dose against mouse infected with Staphylococcus aureus 753 (MR) (LDs-6); assay type: functional; how it was run: as §8
Enterobacter cloacae = assay: The compound was tested in vitro for minimum inhibitory concentration against Enterobacter cloacae P99; assay type: functional
Escherichia coli [23] = assay: Inhibitory activity on replicative DNA biosynthesis in Escherichia coli H560 (permeabilised cells); assay type: functional, organism-based
How it was run: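 E. coli H560 cells permeabilized with toluene. ATP-dependent incorporation of [3H]thymidine into trichloroacetic acid-insoluble material was measured. IC50 taken as the concentration giving 50% inhibition.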

Staphylococcus aureus [24] = assay: animal or person; conditions: in Mus musculus
Pseudomonas aeruginosa [25] = assay: as §5; assay type: functional; how it was run: as §6
Streptococcus pneumoniae [26] = assay: as §7; assay type: functional; how it was run: as §8

CCN1CCN(C(=O)N[C@@H](C(=O)N[C@@H]2C(=O)N3C(C(=O)O)=C(CSc4nnnn4C)CS[C@H]23)c2ccc(O)cc2)C(=O)C1=O [CEFOPERAZONE]
Inhibitory concentration (Escherichia coli [1]): 10 µg/mL | MIC (Escherichia coli [2]): 1 µg/mL (≈ 1.55 µM) | Inhibitory concentration (Escherichia coli [3]): 2 µg/mL | Inhibitory concentration (Escherichia coli [4]): < 0.1 µg/mL | Inhibitory concentration (Escherichia coli [5]): 10 µg/mL

CO/N=C(\C(=O)N[C@@H]1C(=O)N2C(C(=O)O)=C(COC(C)=O)CS[C@H]12)c1csc(N)n1 [CEFOTAXIME]
MIC (Proteus vulgaris): > 128 µg/mL | Inhibitory concentration (Escherichia coli [6]): < 0.1 µg/mL | Inhibitory concentration (Escherichia coli [7]): < 0.1 µg/mL | MIC (Pseudomonas aeruginosa [8]): 16 µg/mL (≈ 35.1 µM) | Inhibitory concentration (Escherichia coli [9]): 100 µg/mL | MIC (Escherichia coli [10]): 0.063 µg/mL (≈ 0.138 µM) | MIC (Staphylococcus aureus [11]): > 128 µg/mL | ED50 (Mus musculus [12]): > 100 mg/kg | ED50 (Mus musculus [13]): 15 mg/kg | MIC (Escherichia coli [14]): 0.06 µg/mL (≈ 0.132 µM) | MIC (Proteus mirabilis): < 0.016 µg/mL | MIC (Streptococcus pneumoniae [15]): < 0.016 µg/mL | MIC (Citrobacter freundii): 32 µg/mL (≈ 70.3 µM) | MIC (Micrococcus luteus): 0.031 µg/mL (≈ 0.0681 µM) | MIC (Escherichia coli [16]): 0.063 µg/mL (≈ 0.138 µM) | MIC (Staphylococcus aureus [17]): > 128 µg/mL | MIC (Enterococcus faecalis): 0.25 µg/mL (≈ 0.549 µM) | MIC (Pseudomonas aeruginosa [18]): 128 µg/mL (≈ 281 µM) | MIC (Streptococcus pyogenes): < 0.016 µg/mL | MIC (Staphylococcus aureus [19]): 2 µg/mL (≈ 4.39 µM) | MIC (Klebsiella pneumoniae): 0.031 µg/mL (≈ 0.0681 µM) | MIC (Serratia marcescens): 32 µg/mL (≈ 70.3 µM) | Inhibitory concentration (Escherichia coli [20]): 0.5 µg/mL | MIC (Escherichia coli [21]): 0.031 µg/mL (≈ 0.0681 µM) | ED50 (Mus musculus [22]): > 100 mg/kg | MIC (Enterobacter cloacae): 64 µg/mL (≈ 141 µM)

O=C(O)c1cn(C2CC2)c2cc(N3CCNCC3)c(F)cc2c1=O [CIPROFLOXACIN]
MIC (Proteus vulgaris): 0.016 µg/mL (≈ 0.0483 µM) | IC50 (Escherichia coli [23]): 0.3 µg/mL (≈ 0.905 µM) | ED50 (Staphylococcus aureus [24]): 2 mg/kg | MIC (Staphylococcus aureus [11]): 0.5 µg/mL (≈ 1.51 µM) | ED50 (Pseudomonas aeruginosa [25]): 3 mg/kg | ED50 (Streptococcus pneumoniae [26]): > 50 mg/kg | MIC (Proteus mirabilis): 0.063 µg/mL (≈ 0.19 µM) | MIC (Streptococcus pneumoniae [15]): 1 µg/mL (≈ 3.02 µM) | MIC (Citrobacter freundii): 0.031 µg/mL (≈ 0.0936 µM) | MIC (Micrococcus luteus): 2 µg/mL (≈ 6.04 µM) | MIC (Staphylococcus aureus [17]): 0.25 µg/mL (≈ 0.754 µM) | MIC (Enterococcus faecalis): 1 µg/mL (≈ 3.02 µM) | MIC (Streptococcus pyogenes): 0.5 µg/mL (≈ 1.51 µM) | MIC (Klebsiella pneumoniae): 0.25 µg/mL (≈ 0.754 µM) | MIC (Serratia marcescens): 0.063 µg/mL (≈ 0.19 µM)
